Results taken from ChEMBL document CHEMBL2093137, “WHO-TDR NTD Screening”.
Converted amounts (≈) assume the structure as drawn.

Legend:
[1] = tested on: Trypanosoma brucei brucei; assay: WHO-TDR: Human African Trypanosomiasis (HAT); format: functional, organism-based; conditions: Squib-427
Summary of the method: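 Following previously published standard procedures, with reference drugs as positive controls, a whole-organism assay was run against bloodstream-form Trypanosoma brucei, Squib 427 strain. The compounds, 10,000 in all, came from a diverse Life Chemicals library filtered for drug-likeness and reactive groups. Reported values are IC50 for antiparasitic potency.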

Plasmodium falciparum K1 = assay: WHO-TDR: Malaria; format: functional, organism-based, Homo sapiens; conditions: Erythrocyte
Summary of the method: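 Life Chemicals supplied the diverse library of 10,000 compounds, which had been filtered for drug-likeness and reactive groups. Each was screened against the K1 strain of Plasmodium falciparum at its intra-erythrocytic stage in human red blood cells, using previously published standard procedures and a reference drug as positive control. The table reports IC50 for antiplasmodial potency.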

Schistosoma mansoni = assay: WHO-TDR: Schistosomiasis; format: functional; set-up: concentration or dose not given beside the values
Summary of the method: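 Percent inhibition and IC50 describe activity against whole Schistosoma mansoni worms of the Puerto Rican strain, tested as larvae and/or adults. The compounds screened were a diverse set of 10,000 from Life Chemicals, filtered for drug-likeness and reactive groups. Testing followed previously published standard procedures, with a reference drug as positive control.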

Leishmania infantum = assay: WHO-TDR: Leishmaniasis; format: functional, organism-based, Mus musculus; conditions: Macrophage
Summary of the method: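 IC50 values describe antiparasitic potency in this whole-organism screen. Leishmania infantum MHOM/MA(BE)/67 amastigotes were tested inside murine peritoneal macrophages against a 10,000-compound diverse Life Chemicals library. A reference drug served as positive control.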

[2] = WHO-TDR: Cytotoxicity; format: toxicity, cell-based; conditions: human, MRC5 cells
Onchocerca ochengi [3] = assay: (§1) WHO-TDR: Onchocerciasis; format: functional; set-up: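 at 12.5 µM on microfilariae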
Summary of the method: (§2)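 Percent inhibition and IC50 describe activity against microfilariae of Onchocerca ochengi or Onchocerca lienalis, used as animal-pathogen substitutes for the human parasite. The compounds tested made up a 10,000-member diverse library from Life Chemicals.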

Onchocerca ochengi [4] = assay: as §1; format: functional; set-up: concentration or dose not given beside the values; summary of the method: as §2; remark: listed apart in the source
Trypanosoma cruzi = assay: WHO-TDR: Chagas disease; format: functional, organism-based, Homo sapiens; conditions: MRC5
Summary of the method: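 Whole-organism screen of a 10,000-compound diverse library from Life Chemicals, filtered for drug-likeness and reactive groups, against intracellular amastigotes of Trypanosoma cruzi Tulahuen CL2 beta-galactosidase strain grown in MRC-5SV2 human lung fibroblast host cells. The assay followed previously published standard procedures, with a reference drug as positive control. Antiparasitic potency is reported as IC50.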

Brugia malayi [5] = assay: (§3) WHO-TDR: Lymphatic Filariasis; format: functional; set-up: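 tested at 10 µM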
Summary of the method: (§4)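 The screening set was a 10,000-compound diverse library from Life Chemicals, filtered for drug-likeness and for reactive groups. It was run against Brugia malayi microfilariae as whole organisms, using previously published standard procedures. Reference drugs acted as positive controls, and activity is reported both as percent inhibition and as IC50.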

Onchocerca lienalis = assay: as §1; format: functional; set-up: concentration or dose not given beside the values; summary of the method: as §2;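 further: at 12.5 µM on microfilariae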
Brugia malayi [6] = assay: as §3; format: functional; set-up: concentration or dose not given beside the values; summary of the method: as §4; remark: listed apart in the source

SMILES | IC50 [1] [µg/mL] | IC50 (Plasmodium falciparum K1) [µg/mL] | IC50 (Leishmania infantum) [µg/mL] | % Inhibition (Schistosoma mansoni) [%] | IC50 [2] [µg/mL] | % Inhibition (Onchocerca ochengi [3]) [%] | % Inhibition (Onchocerca ochengi [4]) [%] | IC50 (Trypanosoma cruzi) [µg/mL] | % Inhibition (Brugia malayi [5]) [%] | % Inhibition (Onchocerca lienalis) [%] | % Inhibition (Brugia malayi [6]) [%]
CC(C)N1CCc2c(sc(NC(=O)c3sc4ccccc4c3Cl)c2C(N)=O)C1 | 2.02 (≈ 4.65 µM) | > 14.1 | 0.457 (≈ 1.05 µM) | 0 | 4.25 (≈ 9.8 µM) | – | – | 0.552 (≈ 1.27 µM) | 0 | 0 | 33.33
CCN1CCc2c(sc(NC(=O)c3ccccc3)c2-c2nc3ccccc3s2)C1 | 1.22 (≈ 2.91 µM) | 2.17 (≈ 5.17 µM) | 4.43 (≈ 10.6 µM) | 25 | 3.75 (≈ 8.94 µM) | – | – | 0.514 (≈ 1.23 µM) | 0 | 0 | 0
CC(C)(C)c1ccc(-c2csc(NC(=O)c3ccc4ncsc4c3)n2)cc1 | 3.46 (≈ 8.8 µM) | 2.77 (≈ 7.04 µM) | 4.24 (≈ 10.8 µM) | 0 | 7.77 (≈ 19.7 µM) | – | – | 0.891 (≈ 2.26 µM) | 0 | 33.3 | 50
N#Cc1cnc2c(F)cccc2c1Nc1ccc(Br)cc1 | > 11.4 | > 11.4 | > 11.4 | 0 | > 11.4 | 100 | – | > 11.4 | 0 | – | 0
O=C(C1CCCC1)N1CCc2ccc(NS(=O)(=O)c3ccc4c(c3)OCCO4)cc21 | > 12.9 | > 12.9 | 0.416 (≈ 0.971 µM) | 0 | > 12.9 | 0 | – | > 12.9 | 0 | – | 0
CCSc1nnc(-c2ccccc2)c2sc(C)nc12 | 0.146 (≈ 0.508 µM) | 1.39 (≈ 4.82 µM) | 2.79 (≈ 9.71 µM) | 0 | 4.9 (≈ 17 µM) | 100 | 0 | 0.259 (≈ 0.901 µM) | – | – | –
Cc1nc2c(SCC#N)nnc(-c3ccccc3)c2s1 | 6.52 (≈ 21.8 µM) | 6.75 (≈ 22.6 µM) | > 8.95 | 0 | > 8.95 | 25 | 0 | 0.444 (≈ 1.49 µM) | – | – | –
O=C(Nc1nnc(-c2ccno2)o1)c1nc2ccccc2s1 | > 9.4 | 6.88 (≈ 22 µM) | > 9.4 | 0 | > 9.4 | 100 | 0 | > 9.4 | – | – | –
CC(C)c1ccc(NC(=O)c2n[nH]c3ccccc23)cc1 | 2.65 (≈ 9.49 µM) | > 8.38 | > 8.38 | 0 | > 8.38 | 100 | 0 | 2.58 (≈ 9.23 µM) | – | – | –
O=C(NCCc1c[nH]c2ccccc12)c1n[nH]c2ccccc12 | > 9.13 | > 9.13 | > 9.13 | 0 | > 9.13 | 100 | 0 | 8.2 (≈ 27 µM) | – | – | –
O=C(CC1CSc2nccc(=O)n21)Nc1cc(C(F)(F)F)cc(C(F)(F)F)c1 (stereo unspecified) | > 12.7 | > 12.7 | > 12.7 | 0 | > 12.7 | 100 | 0 | > 12.7 | – | – | –
Cc1ccc2nc(-c3ccc(NC(=O)CC4CSc5nc(C)cc(=O)n54)cc3)sc2c1 (stereo unspecified) | > 13.5 | 3.38 (≈ 7.54 µM) | > 13.5 | 0 | > 13.5 | 100 | 0 | > 13.5 | – | – | –

Now from value to molecule, other results behind:

IC50 [1] [µg/mL] | IC50 (Plasmodium falciparum K1) [µg/mL] | IC50 (Leishmania infantum) [µg/mL] | SMILES | % Inhibition (Schistosoma mansoni) [%] | IC50 [2] [µg/mL] | % Inhibition (Onchocerca ochengi [3]) [%] | % Inhibition (Onchocerca ochengi [4]) [%] | IC50 (Trypanosoma cruzi) [µg/mL] | % Inhibition (Brugia malayi [5]) [%] | % Inhibition (Onchocerca lienalis) [%] | % Inhibition (Brugia malayi [6]) [%]
> 10.7 | > 10.7 | > 10.7 | O=C(CC1CSc2nccc(=O)n21)Nc1ccc(Cl)c(Cl)c1 (stereo unspecified) | 0 | > 10.7 | 100 | 0 | > 10.7 | – | – | –
> 7.84 | > 7.84 | > 7.84 | CCCC(=O)Nc1nnc(-c2ccc(C)cc2)s1 | 0 | > 7.84 | – | – | > 7.84 | 100 | 0 | 0
0.341 (≈ 0.826 µM) | > 13.5 | 4.84 (≈ 11.7 µM) | CCOC(=O)c1c(NC(=O)c2cccc(C(F)(F)F)c2)sc2c1CCN(C)C2 | 0 | > 13.5 | – | – | 4.8 (≈ 11.6 µM) | 0 | 0 | 33.33
1.95 (≈ 4.49 µM) | > 14.1 | 4.58 (≈ 10.5 µM) | CCOC(=O)c1c(NC(=O)c2sc3ccccc3c2Cl)sc2c1CCN(C)C2 | 0 | 3.6 (≈ 8.29 µM) | – | – | 0.568 (≈ 1.31 µM) | 33.33 | 0 | 33.33
0.321 (≈ 0.9 µM) | 1.87 (≈ 5.24 µM) | 2.32 (≈ 6.51 µM) | CCC(=O)c1c(NC(=O)c2ccc(C)cc2)sc2c1CCN(CC)C2 | 0 | > 11.8 | – | – | 0.479 (≈ 1.34 µM) | 33.33 | 0 | 33.33
4.6 (≈ 10.4 µM) | 3.35 (≈ 7.57 µM) | 0.465 (≈ 1.05 µM) | CC(C)N1CCc2c(sc(NC(=O)COc3ccc(Cl)cc3Cl)c2C(N)=O)C1 | 0 | 3.18 (≈ 7.19 µM) | – | – | 0.595 (≈ 1.35 µM) | 0 | 20 | 33.33
> 10.5 | > 10.5 | 0.339 (≈ 0.97 µM) | Cc1cc(NC(=O)C2CCCN(S(=O)(=O)c3ccccc3)C2)on1 (stereo unspecified) | 41.7 | > 10.5 | 0 | – | > 10.5 | 0 | – | 0
4.57 (≈ 10.7 µM) | 3.65 (≈ 8.53 µM) | > 13.9 | Cc1ccc(-n2ccnc2N2CCN(C(=O)c3ccccc3SC(F)F)CC2)cc1 | 58.3 | 13.9 (≈ 32.6 µM) | 100 | – | 0.531 (≈ 1.24 µM) | 0 | – | 0
3.85 (≈ 9.71 µM) | > 11.9 | > 11.9 | O=C(C1CC1)N1CCc2ccc(NS(=O)(=O)c3ccc4c(c3)CCCC4)cc21 | 0 | 1.28 (≈ 3.24 µM) | 0 | – | 0.829 (≈ 2.09 µM) | 0 | – | 0
> 13.5 | > 13.5 | 0.437 (≈ 0.972 µM) | COc1ccc(CC(=O)NCCS(=O)(=O)N2CCN(c3ncccn3)CC2)cc1OC | 33.3 | > 13.5 | 0 | – | > 13.5 | 0 | – | 0
> 11.4 | 0.152 (≈ 0.4 µM) | 3.69 (≈ 9.71 µM) | Cc1ccc(N2CCn3c2nnc(C(=O)NCCC2=CCCCC2)c3=O)cc1 | 0 | > 11.4 | 0 | 0 | > 11.4 | – | – | –
> 12.5 | 5.03 (≈ 12 µM) | > 12.5 | CC1CCCN(S(=O)(=O)c2ccc(C(=O)Nc3nnc(-c4ccno4)o3)cc2)C1 (stereo unspecified) | 0 | > 12.5 | 100 | 0 | > 12.5 | – | – | –
> 8.08 | > 8.08 | > 8.08 | O=C(NCCC1=CCCCC1)c1n[nH]c2ccccc12 | 0 | > 8.08 | 100 | 0 | > 8.08 | – | – | –
> 11 | > 11 | > 11 | O=C(NCc1cc(-c2ccccc2F)on1)c1ccc(Br)o1 | 0 | > 11 | 100 | 0 | > 11 | – | – | –
4.07 (≈ 9.71 µM) | 6.43 (≈ 15.3 µM) | > 12.6 | Cc1cc(=O)n2c(n1)SCC2CC(=O)NCCC(c1ccccc1)c1ccccc1 (stereo unspecified) | 0 | > 12.6 | 100 | 0 | > 12.6 | – | – | –
6.01 (≈ 13.9 µM) | > 12.9 | > 12.9 | O=C(Nc1ccc(C(F)(F)F)cc1)N1CCN(Cc2nnnn2-c2ccccc2)CC1 | – | > 12.9 | 100 | – | > 12.9 | 0 | – | 0
> 12.2 | > 12.2 | 3.95 (≈ 9.71 µM) | CN(c1ccccc1)c1nnc(-c2ccc(NC(=O)Cc3cccs3)cc2)s1 | – | > 12.2 | 100 | – | > 12.2 | 25 | – | 0
